These results are taken from ChEMBL document CHEMBL4311988, “Identification of novel non-nucleoside vinyl-stilbene analogs as potent norovirus replication inhibitors with a potential host-targeting mechanism” (Eur J Med Chem, 2019).

The nature of data set [1]: Metabolic stability in human liver microsomes assessed as compound remaining at 1 uM preincubated for 5 mins followed by NADPH addition and measured after 30 mins by LC-MS/MS analysis relative to control. In kind it is ADME, Microsome. The following applies: read-out: Stability. In a few lines:
(§1)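 Human or mouse liver microsomes (0.5 mg/ml) in 0.1 M phosphate buffer pH 7.4 were preincubated with compound at 1 μM for 5 min at 37 °C. An NADPH regeneration system was then added or omitted, and incubation continued 30 min at 37 °C. Reactions were stopped with acetonitrile containing internal standard. Parent compound remaining was measured by LC-MS/MS (C18 column, 0.1% formic acid water/acetonitrile).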

Another data set relates to Murine norovirus 1. Nature of the data set: Antiviral activity against MNV-1 infected in mouse RAW264.7 cells at 0.05 to 10 uM after 48 hrs by crystal violet staining based assay. It counts as functional, cell-based.
For data set [2], the target named is T1, Heat shock factor protein 1 (Homo sapiens) (UniProt Q00613).
T1 sequence (whole entry): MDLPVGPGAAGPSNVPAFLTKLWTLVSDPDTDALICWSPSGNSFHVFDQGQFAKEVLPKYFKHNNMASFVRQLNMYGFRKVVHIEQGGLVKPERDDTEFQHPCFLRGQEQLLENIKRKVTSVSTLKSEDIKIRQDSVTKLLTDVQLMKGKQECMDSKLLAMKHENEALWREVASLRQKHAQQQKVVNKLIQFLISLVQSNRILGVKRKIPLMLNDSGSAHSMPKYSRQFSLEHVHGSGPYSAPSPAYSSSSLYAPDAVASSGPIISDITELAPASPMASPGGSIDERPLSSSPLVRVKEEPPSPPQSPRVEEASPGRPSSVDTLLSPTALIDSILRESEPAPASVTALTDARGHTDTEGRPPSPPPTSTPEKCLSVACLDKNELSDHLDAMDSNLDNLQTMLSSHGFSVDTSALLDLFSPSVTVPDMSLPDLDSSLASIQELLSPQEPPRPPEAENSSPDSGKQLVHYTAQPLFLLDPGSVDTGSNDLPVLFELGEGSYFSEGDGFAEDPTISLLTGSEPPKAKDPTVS
Briefly: Activation of HSF-1 in human HG23 cells transfected with human norovirus at 10 uM after 72 hrs by dual-luciferase reporter gene assay. In kind it is cell-based. In short, it runs like this: (§2)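 HG23 cells carrying the NV replicon were transfected with a Cignal finder reporter array and then given DMSO or 10 μM test compound for 72 h. Luciferase activity for each pathway was read with a dual-luciferase reagent.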
(Reporter assays use an easily measured gene product as a stand-in for the process of interest.)

Data set [3] can be described thus: Cytotoxicity against human HG23 cells assessed as cell viability at 10 uM after 3 days by tetrazolium dye based assay relative to control. The following applies: read-out: Activity. In a few lines: (§3)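 HG23 cells were treated with DMSO or compound for 3 days, at 10 μM for single-point testing or across a dose range for CC50. Viability was read with a tetrazolium salt (EZ-CYTOX) reagent. Values are means of the most representative triplicate experiment with standard deviations.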

The subject of a further data set is Norovirus GII.4. Nature of the data set: Inhibition of norovirus GII.4 RNA-dependent RNA polymerase using poly(C)RNA as substrate incubated for 10 mins and measured after 15 mins by picogreen staining based assay. In short, it runs like this: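 Recombinant human norovirus GII.4 Sydney 2012 RdRp (400 ng) was preincubated with compound (10 μM) or DMSO (0.5% v/v) for 10 min at 25 °C. It was then added to 5 μM rGTP, 6 μg/mL poly(C), 2.5 mM MnCl₂, 5 mM DTT, 0.01% BSA and 0.005% Tween 20 in 20 mM Tris-HCl pH 7.5. After 15 min at 25 °C, reactions were stopped with 10 mM EDTA and dsRNA quantified by PicoGreen fluorescence (ex 480/em 520). Two independent experiments were run in triplicate.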

A short description of data set [4]: Metabolic stability in mouse liver microsomes assessed as compound remaining at 1 uM after 30 mins in absence of NADPH by LC-MS/MS analysis relative to control. The conditions noted are these: read-out: Stability. It counts as ADME, Microsome. In short, it runs like this: as §1
A general note: Microsomes from liver hold many membrane-bound enzymes, among them those of drug oxidation.

Data set [5] in a line: Therapeutic index, ratio of CC50 for cytotoxicity against human HG23 cells harboring human norovirus replicons to EC50 for antiviral activity against norovirus infected in human HG23 cells. It counts as toxicity, cell-based. The conditions noted are these: read-out: Ratio CC50/EC50.
Data set [6] has as its target T1, Heat shock factor protein 1 (Homo sapiens). Nature of the data set: Activation of HSF-1 in human HG23 cells transfected with human norovirus after 72 hrs by dual-luciferase reporter gene assay. It counts as cell-based. In a few lines: as §2
Data set [7] deals with Norovirus. Nature of the data set: Antiviral activity against human norovirus infected in human HG23 cells assessed as inhibition of viral replication at 10 uM after 3 days by qRT-PCR analysis relative to control. It counts as functional. Also on record: scale not given: the % may be the effect or the level left. (In general: Real-time PCR tracks product formation cycle by cycle.)

Data set [8] relates to Norovirus. Briefly: Antiviral activity against human norovirus infected in HG23 cells assessed as inhibition of neomycin phosphotransferase protein expression after 5 days by Western blot analysis. It counts as functional, organism-based. The conditions noted are these: HG23, 120 h.
A short description of data set [9]: Cytotoxicity against human HG23 cells assessed as reduction in cell viability after 3 days by tetrazolium dye based assay. In a few lines: as §3
The nature of data set [10]: Metabolic stability in human liver microsomes assessed as compound remaining at 1 uM after 30 mins in absence of NADPH by LC-MS/MS analysis relative to control. The following applies: read-out: Stability. In kind it is ADME, Microsome. In short, it runs like this:
as §1

A further data set concerns Feline calicivirus. Briefly: Antiviral activity against feline calicivirus- infected in cat CRFK cells at >5 uM after 48 hrs by crystal violet staining based assay. In kind it is functional, organism-based.
A short description of data set [11]: Metabolic stability in mouse liver microsomes assessed as compound remaining at 1 uM preincubated for 5 mins followed by NADPH addition and measured after 30 mins in presence of NADPH relative to control. It counts as ADME, Microsome. The conditions noted are these: read-out: Stability. In a few lines: as §1
Data set [12] has as its target T2, Nuclear factor erythroid 2-related factor 2 (Homo sapiens) (UniProt Q16236).
T2 sequence (whole entry): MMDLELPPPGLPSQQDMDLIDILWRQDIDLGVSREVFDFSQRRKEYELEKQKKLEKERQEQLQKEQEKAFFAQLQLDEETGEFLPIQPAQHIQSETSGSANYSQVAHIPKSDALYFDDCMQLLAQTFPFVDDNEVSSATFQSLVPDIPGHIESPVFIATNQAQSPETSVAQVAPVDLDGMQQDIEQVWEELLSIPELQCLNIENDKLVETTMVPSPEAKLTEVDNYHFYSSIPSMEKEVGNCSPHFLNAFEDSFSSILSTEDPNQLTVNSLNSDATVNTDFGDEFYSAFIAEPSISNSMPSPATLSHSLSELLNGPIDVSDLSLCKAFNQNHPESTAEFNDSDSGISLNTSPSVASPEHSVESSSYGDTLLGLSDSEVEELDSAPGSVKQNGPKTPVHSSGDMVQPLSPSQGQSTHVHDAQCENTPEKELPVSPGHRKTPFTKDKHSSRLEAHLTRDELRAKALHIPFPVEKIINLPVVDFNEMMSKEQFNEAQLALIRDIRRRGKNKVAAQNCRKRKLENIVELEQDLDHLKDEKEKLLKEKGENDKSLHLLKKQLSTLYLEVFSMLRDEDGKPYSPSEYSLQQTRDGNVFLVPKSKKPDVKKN
Briefly: Activation of NRF2 pathway in human HG23 cells transfected with human norovirus at 10 uM after 72 hrs by dual-luciferase reporter gene assay. It counts as cell-based. In a few lines: as §2

The subject of data set [13] is Norovirus. Nature of the data set: Antiviral activity against human norovirus infected in human HG23 cells assessed as inhibition of viral replication after 3 days by qRT-PCR analysis. In kind it is functional, organism-based. The following applies: HG23, 72 h.

Activity calls are given as the source filed them. The calls are words filed in the database; no cut-off is given here.

As a reminder, the EC50 is the concentration at which the effect is half-maximal. The term CC50 denotes the concentration that lowers cell viability or growth by half. For `C=Cc1c(OC)cc(/C=C/c2ccc(C(=O)N3CCN(Cc4ccc(C(F)(F)F)cc4)CC3)cc2)cc1OC`, the remaining at 0.5 h, 1 µM in data set [1] was 89.1%; in data set [4], 99.2%; in data set [10], 94.3%; in [11] it was 70.5%. For the same compound, the outcome with Murine norovirus 1 was inactive. Also, the outcome (in data set [2]; with Feline calicivirus; in data set [12]) was Active. In data set [3], the viability at 72 h, 10 µM is 105%. The inhibition entry in the data set on Norovirus GII.4 is “inactive”. Also, the selectivity ratio in [5] is > 41.2. The results for the Activity entry (in data set [6]; with Norovirus [7]) were “Dose-dependent effect” and 4.2%, respectively. Moreover, the results for the EC50 with Norovirus [8] and with Norovirus [13] were 800 nM and 2430 nM, respectively. In data set [9], the CC50 at 72 h is > 100000 nM.
